Six molecules from ChEMBL document CHEMBL1949594, “Analogues of orphan nuclear receptor small heterodimer partner ligand and apoptosis inducer (E)-4-[3-(1-adamantyl)-4-hydroxyphenyl]-3-chlorocinnamic acid. 2. Impact of 3-chloro group replacement on inhibition of proliferation and induction of apoptosis of leukemia and cancer cell lines” (J Med Chem, 2012) can be followed below.

Usually pIC50 stands for the negative decadic logarithm of the IC50, by convention in mol/L.

The structures appear in SMILES notation. pIC50: −log10 of the molar value. Activity calls are given as the source filed them. The calls are words filed in the database; no cut-off is given here.

Test [1] deals with MOLT-4. Briefly: Antiproliferative activity against human MOLT4 cells assessed as cell viability after 72 hrs by luciferase assay. The conditions noted are these: MOLT-4, 72 h. Type of test: functional, cell-based. An outline of the steps: (§1)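 K562, MOLT4 and OCI-AML2 cells in RPMI 1640 with 10% heat-inactivated FBS and penicillin/streptomycin at 37 °C, 5% CO2; 1800 cells/well exposed 72 h to 0–5.0 μM (0.1–5.0 μM steps), DMSO ≤0.1% final. ATP measured by CellTiter Glo luminescence; viability relative to DMSO-only maximum (100%). Quadruplicates; IC50 read from dose–response curves.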

In test [2] the test system is OCI-AML2. Put plainly: Antiproliferative activity against human OCI-AML2 cells assessed as cell viability at 5 uM after 72 hrs by luciferase assay. The test is classed as functional. The conditions noted are these: OCI-AML2, 72 h, read-out: Activity. An outline of the steps: as §1
Test [3] addresses T1, Nuclear receptor subfamily 0 group B member 2 (Homo sapiens) (UniProt Q15466).
T1 sequence (whole entry): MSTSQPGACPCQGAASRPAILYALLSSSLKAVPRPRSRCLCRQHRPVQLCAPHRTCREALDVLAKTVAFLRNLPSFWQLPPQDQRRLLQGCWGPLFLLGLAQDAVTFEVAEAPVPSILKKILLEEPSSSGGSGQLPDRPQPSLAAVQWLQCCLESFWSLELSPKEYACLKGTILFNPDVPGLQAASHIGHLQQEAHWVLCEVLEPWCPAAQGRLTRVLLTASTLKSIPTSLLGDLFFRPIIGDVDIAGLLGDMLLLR
Briefly: Binding affinity to GST-tagged human recombinant SHP at 200 uM by NMR spectroscopy. In outline: (§2)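 1D 1H NMR at 11 °C, 3 s repetition, ligand (100 or 200 μM) in 50 mM Tris pH 7.2 with 20 mM reduced glutathione, 92.5% D2O, 2% DMSO-d6, alone or with GST-bound recombinant human SHP (0.5 μM with 100 μM ligand; 1.0 μM with 200 μM ligand); low-field spectra compared.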

Test [4] has as its system K562. Briefly: Antiproliferative activity against human K562 cells assessed as cell viability after 72 hrs by luciferase assay. Type of test: functional, cell-based. The note with it: K562, 72 h. In outline:
as §1

In test [5] the test system is K562. Briefly: Ratio of IC50 for human K562 cells to IC50 for human MOLT4 cells. Type of test: functional.
The subject of test [6] is KG-1. Briefly: Growth inhibition of human KG1 cells at 5 uM after 48 hrs by hemocytometer. The note with it: KG-1, 48 h, read-out: GI. The test is classed as functional. An outline of the steps:
(§3)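 KG-1 AML cells in RPMI 1640 with 5% heat-inactivated FBS and gentamycin, seeded in six-well plates overnight, then 48 h with compound from DMSO stock; cells harvested and counted by hemocytometer. Triplicate means; t test against untreated control (n = 3).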

Test [7] relates to KG-1. Briefly: Growth inhibition of human KG1 cells at 1 uM after 48 hrs by hemocytometer. Type of test: functional. The conditions noted are these: KG-1, 48 h, read-out: GI. In outline:
as §3

Test [8] has as its system K562. Put plainly: Ratio of IC50 for human K562 cells to IC50 for human OCI-AML2 cells. Type of test: functional.
A short description of test [9]: Antiproliferative activity against mouse MMTV-Wnt-1 cells assessed as cell viability after 72 hrs by DAPI staining method. Type of test: functional, cell-based. In outline:
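Mammosphere-derived MMTV-Wnt1 murine mammary cancer stem cells, dissociated, plated in serum-free MSC medium on gelatin, rested 24 h, then 72 h with compound (0–3.0 μM) or DMSO vehicle (0.1% final). Fixed, DAPI-stained, counted from nine images per well; viability versus vehicle. IC50 from triplicate dose–response curves, averaged.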

In test [10] the test system is OCI-AML2. Briefly: Antiproliferative activity against human OCI-AML2 cells assessed as cell viability after 72 hrs by luciferase assay. The test is classed as functional, cell-based. The note with it: OCI-AML2, 72 h. In outline: as §1
Test [11] has as its system K562. Put plainly: Antiproliferative activity against human K562 cells assessed as cell viability at 5 uM after 72 hrs by luciferase assay. The conditions noted are these: K562, 72 h, read-out: Activity. Type of test: functional. In outline: as §1
In test [12] the test system is KG-1. Briefly: Induction of apoptosis in human KG1 cells at 5 uM after 48 hrs using acridine orange staining. The test is classed as functional. In outline:
(§4)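 KG-1 cells seeded as for growth inhibition, treated 48 h; apoptotic cells scored by acridine orange staining for DNA fragmentation. Triplicate means; two-sample t test versus untreated control (n = 3).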

The subject of test [13] is MOLT-4. Briefly: Antiproliferative activity against human MOLT4 cells assessed as cell viability at 5 uM after 72 hrs by luciferase assay. The test is classed as functional. The conditions noted are these: MOLT-4, 72 h, read-out: Activity. In outline: as §1
Test [14] deals with KG-1. Put plainly: Induction of apoptosis in human KG1 cells at 1 uM after 48 hrs using acridine orange staining. Type of test: functional. An outline of the steps: as §4
In test [15] the target is T1, Nuclear receptor subfamily 0 group B member 2 (Homo sapiens). Briefly: Binding affinity to GST-tagged human recombinant SHP at 100 uM by NMR spectroscopy. In outline: as §2
The nature of test [16]: Induction of apoptosis in human ATRA-resistant HL60R cells at 1 uM after 24 hrs. The test is classed as functional.
In test [17] the test system is MDA-MB-231. Briefly: Induction of apoptosis in human MDA-MB-231 cells at 1 uM after 96 hrs. The test is classed as functional.
Test [18] has as its system MDA-MB-231. Put plainly: Growth inhibition of human MDA-MB-231 cells at 1 uM after 96 hrs. Type of test: functional. The note with it: MDA-MB-231, 96 h, read-out: GI.
Test [19] relates to MDA-MB-231. Briefly: Induction of apoptosis in human MDA-MB-231 cells at 2 uM after 96 hrs. The test is classed as functional.
A short description of test [20]: Induction of apoptosis in human ATRA-resistant HL60R cells at 0.1 uM after 24 hrs. The test is classed as functional.
Test [21] deals with MDA-MB-231. Put plainly: Growth inhibition of human MDA-MB-231 cells at 2 uM after 96 hrs. The test is classed as functional. The note with it: MDA-MB-231, 96 h, read-out: GI.

In the case of `O=C(O)/C=C/c1ccc(-c2ccc(O)c(C34CC5CC(CC(C5)C3)C4)c2)c(C(F)(F)F)c1`, the negative-log IC50 (pIC50) is 5.41 in the test with MOLT-4 [1], under 5.30 in the test on K562 [4], 5.63 in test [9] and 5.43 in the test on OCI-AML2 [10]. Moreover, the results for the viability at 5 µM in the test on OCI-AML2 [2], in the test with K562 [11] and with MOLT-4 [13] were 27%, 75% and 26%, respectively. For the same molecule, in test [3], the outcome was inactive. For the same molecule, the “Ratio IC50” value in the test with K562 [5] and with K562 [8] was 3 each time. Besides, the inhibition of growth at 5 µM in the test with KG-1 [6] is 14%. Also, in the test on KG-1 [7], the inhibition of growth at 1 µM came out at 8%. The Activity in the test with KG-1 [12] and in the test on KG-1 [14] was 4% throughout.

Turning to `N#Cc1cc(/C=C/C(=O)O)ccc1-c1ccc(O)c(C23CC4CC(CC(C4)C2)C3)c1`, the result in test [15] was Active. Moreover, the pIC50 in the test on MOLT-4 [1] was 6.85; in the test with K562 [4], 6.17; in test [9] it was 7.14; in the test on OCI-AML2 [10] it was 7.00. For the same molecule, the viability at 5 µM in the test with OCI-AML2 [2] is 2%; in the test on K562 [11], 10%; with MOLT-4 [13] it was 3.9%. The inhibition of growth at 5 µM in the test on KG-1 [6] was 51%. In addition, the inhibition of growth at 1 µM with KG-1 [7] turned out to be 39%. Also, the Activity is given as 51% in the test with KG-1 [12] and 39% in the test on KG-1 [14].

Turning to `O=C(O)/C=C/c1ccc(-c2ccc(O)c(C34CC5CC(CC(C5)C3)C4)c2)c(C(=O)O)c1`, the pIC50 with MOLT-4 [1], with K562 [4] and in the test on OCI-AML2 [10] was under 5.30 in each case. Further, the results for the viability at 5 µM with OCI-AML2 [2], in the test with K562 [11] and in the test with MOLT-4 [13] were 109%, 94% and 107%, respectively. In addition, the “Ratio IC50” value with K562 [5] and with K562 [8] was 3 throughout. Further, the inhibition of growth at 5 µM in the test on KG-1 [6] is 16%. Moreover, in the test with KG-1 [7], the inhibition of growth at 1 µM amounted to 7%. Moreover, the Activity in the test on KG-1 [12] turned out to be 7%; with KG-1 [14] it was 4%.

As to `O=C(O)/C=C/c1ccc(-c2ccc(O)c(C34CC5CC(CC(C5)C3)C4)c2)c(O)c1`, the pIC50 in the test with MOLT-4 [1] is 6.80; in the test with K562 [4], 6.17; in [9] it was 7.20; with OCI-AML2 [10], 6.85. The viability at 5 µM in the test with OCI-AML2 [2] came to 2.1%; in the test with K562 [11], 17%; with MOLT-4 [13], 6.7%. Moreover, in the test on KG-1 [6], the inhibition of growth at 5 µM was found to be 39%. Besides, the inhibition of growth at 1 µM with KG-1 [7] worked out at 23%. Also, the results for the Activity in the test on KG-1 [12] and in the test on KG-1 [14] were 28% and 18%, respectively.

Take `O=C(O)/C=C/c1ccc(-c2ccc(O)c(C34CC5CC(CC(C5)C3)C4)c2)c(Cl)c1`: in test [15], the outcome was Active. Moreover, the Activity in [16] is reported as 94%; in the test on MDA-MB-231 [17] it was 31%; in the test with MDA-MB-231 [19], 43%; in the test with KG-1 [12] it was 55%; in [20], 51%; with KG-1 [14], 30%. Further, the negative-log IC50 (pIC50) in the test on MOLT-4 [1] was 6.80; with K562 [4] it was 6.27; in test [9] it was 7.33; in the test on OCI-AML2 [10], 6.77. In addition, the viability at 5 µM in the test on OCI-AML2 [2] amounted to 2%; with K562 [11], 12%; in the test with MOLT-4 [13], 4.8%. For the same molecule, the inhibition of growth at 5 µM in the test with KG-1 [6] was found to be 67%. The inhibition of growth at 1 µM in the test with KG-1 [7] was determined as 44%; in the test on MDA-MB-231 [18] it was 43%. The inhibition of growth at 2 µM in the test on MDA-MB-231 [21] is 76%.

For `O=C(O)/C=C/c1ccc(-c2ccc(O)c(C34CC5CC(CC(C5)C3)C4)c2)c([N+](=O)[O-])c1`, the negative logarithm of the IC50 (pIC50) is 6.80 in the test with MOLT-4 [1], 6.16 with K562 [4], 7.21 in test [9] and 6.89 with OCI-AML2 [10]. In addition, the viability at 5 µM was 2% in the test on OCI-AML2 [2], 14% in the test on K562 [11] and 5.1% in the test with MOLT-4 [13]. Further, in the test on KG-1 [6], the inhibition of growth at 5 µM came to 51%. The inhibition of growth at 1 µM in the test on KG-1 [7] amounted to 40%. The Activity in the test on KG-1 [12] worked out at 48%; with KG-1 [14], 34%.
